Screening data (PubChem BioAssay)
Arr AP2 block: blocks beta-arrestin peptide binding to AP2 adaptin | FITC-arrestin peptide / GST-AP2 beads, flow cytometry; AP2 beta2 appendage carries R879A mutation | inhibition, % at 10 µM | actives 0.31% (n = 340,000) | AID 504490;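 active means inhibition above a set limit, near 3 SD of compounds lacking own fluorescence, cut at about 54% in these data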;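 further: plate controls were DMSO wells for no effect and 5 µM unlabelled arrestin peptide for full effect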
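System: GST-tagged AP2 beta2-adaptin appendage (R879A) on 4 µm glutathione beads / Reagent: FITC-arrestin peptide, 50 nM / Detection: HyperCyt-sampled flow cytometry, FL1 channel, ex 488/em 535 nm / Timing: 12 min plus 1 h, RT / Buffer or medium: PBS plus Tween 20 (0.05%) and BSA (0.1%)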
PolyA inh: blocks polyadenylation in yeast reporter cells; S. cerevisiae SKY197-pL101 polyadenylation reporter, beta-gal luminescence; efflux-impaired pdr1/pdr3 knockout yeast; score 100 = 6 SD above DMSO; activity score, % at 12 µM; actives 0.02% (n = 300,000);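 active means lowest replicate activity score at least 50, where 100 means six control SD above control mean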;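 further: yeast exposed to compound for 9 h at 30 °C; higher score means more reporter readthrough which indicates perturbed polyadenylation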
NALP3 yeast inh: inhibitors of NALP3 inflammasome in yeast | Yeast reconstituted NLRP3/ASC/caspase-1, beta-gal luminescence, 24 h | inhibition, % at 10 µM | actives 0.39% (n = 330,000) | AID 2825;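 active means inhibition of 50% or more; inactive means inhibition below 50%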;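 further: plate controls were induced DMSO wells for no effect and uninduced yeast grown without galactose for full effect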
Pemphigus Ab inh: inhibitors of pemphigus antibody binding to human desmoglein-3; P32926; DSG3-coupled beads, scFv-anti-DSG3-GFP binding, flow cytometry; hits give low values; binding (percent of control), % at 10 µM; actives 0.48% (n = 310,000);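 active means binding more than 3 SD below its plate's average and above zero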;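 further: hits lower antibody fragment binding to DSG3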
NALP1 yeast inh: inhibitors of NALP1 inflammasome in yeast; actives 0.61% (n = 280,000); AID 2071; S. cerevisiae NALP1/ASC/caspase-1 growth, X-gal OD620, 72 h; inhibition, % at 10 µM; in the data active means inhibition mostly above about 24%, no sharp cut-off; inactive means mostly below about 32%
ALR inh: blocks human ALR sulfhydryl oxidase activity | purified ALR, DTT oxidation, H2O2 HRP-luminol luminescence | actives 3.8% (n = 290,000) | inhibition, % (no concentration beside the values) | AID 485317 | P55789;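 active means mean replicate inhibition above about 79%, with every replicate also reaching it, limit read from the data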
Target sequence (P55789 whole entry, looked up): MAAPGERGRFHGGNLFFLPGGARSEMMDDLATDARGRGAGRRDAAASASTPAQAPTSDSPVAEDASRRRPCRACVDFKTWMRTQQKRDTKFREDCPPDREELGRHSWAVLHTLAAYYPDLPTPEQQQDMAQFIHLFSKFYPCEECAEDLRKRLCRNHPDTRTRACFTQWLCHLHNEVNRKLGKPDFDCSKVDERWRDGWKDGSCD
NALP3 confirm: NALP3 inhibition confirmation in yeast | actives 81% (n = 1,300) | shares compounds with NALP3 yeast inh | yeast expressing human NALP3, luminescence | inhibition, % at 10 µM | AID 435006; in the data active means inhibition above about 48%
Casp1-ASC yeast: counter-screen for NALP3 inhibitors: yeast caspase-1-ASC; AID 488784; yeast expressing Caspase-1-ASC, luminescence counter screen; shares compounds with NALP3 yeast inh; inhibition, % at 10 µM; actives 66% (n = 1,000)
NALP3 retest: retest-confirmed inhibitor of NALP3 in yeast; inhibition, % at 10 µM; yeast expressing human NALP3, luminescence read-out; actives 53% (n = 1,000); shares compounds with NALP3 yeast inh
* hit, by the source's call; . = no result shown. This is a sample that favours compounds with a hit; in the whole collection about 4.6% have one here. Unless noted, no stated cut-off is given here; in the data, active means inhibition above about 50%; inactive means the rest.

SMILES | Arr AP2 block | PolyA inh | NALP3 yeast inh | Pemphigus Ab inh | NALP1 yeast inh | ALR inh | NALP3 confirm | Casp1-ASC yeast | NALP3 retest
Cc1ccc(C(=O)c2nocc2C(=O)c2cccs2)cc1 | 12 | -7 | 55* | 101 | 25 | 4 | 60* | 73* | 42
Clc1cncc(Cl)c1N/N=C/c1ccncc1 | 8 | -1 | 65* | 83 | 31 | . | 30 | . | .
CC(C)c1cccc(C(C)C)c1OCCCCCN1CCOCC1 | 32 | -35 | 69* | 95 | . | 3 | 74* | 78* | 66*
CN(Cc1ccccc1)CC1C2CCC(C2)C1O (stereo unspecified) | -6 | . | . | 114 | . | . | . | . | .
CCn1cnc2sc(-c3ccccc3)cc2c1=O | 11 | -23 | 63* | 98 | 25 | -7 | 56* | 66* | 56*
O=C(NC1CCOc2ccccc21)c1ccc(Cl)nc1 (stereo unspecified) | -8 | 3 | -12 | 98 | 32 | -3 | . | . | .
CC1Cc2nc(SCC(=O)Nc3ccc4c(c3)OCO4)n(Cc3ccccc3)c(=O)c2S1 (stereo unspecified) | 15 | -4 | 12 | 104 | 10 | -9 | . | . | .
Cc1ccc(CSCC(=O)Nc2c(C)n(C)n(-c3ccccc3)c2=O)cc1 | 22 | -4 | 1 | 126 | 23 | -8 | . | . | .
N#Cc1nc(COc2ccc(F)cc2)oc1N1CCCC1 | -2 | -8 | 68* | 102 | 17 | -10 | 40 | 65* | 54*
Cc1ccc(NC(N)=S)cc1 | 10 | 18 | 22 | 96 | 10 | 46 | . | . | .
Cc1ccccc1NC(=O)c1ccc(Nc2c([N+](=O)[O-])cc([N+](=O)[O-])c3ccccc23)cc1 | -1 | -49 | 56* | 94 | -4 | . | -9 | . | .
CC(=O)N1CCN(c2ccc(NCc3ccc4c(c3)OCO4)cc2)CC1 | 35 | 7 | 15 | 93 | 24 | . | . | . | .
COCCCn1c2nc3ccccc3nc2c2c(=O)n(-c3ccccc3OC)cnc21 | 2 | -15 | 5 | . | -31 | -4 | . | . | .
COc1ccccc1N1CCN(C(=O)c2oc3cc(C)cc(C)c3c2C)CC1 | 3 | -3 | 6 | . | -25 | -6 | . | . | .
Cn1c(SCc2nc(-c3ccc(Br)cc3)no2)nnc1-c1ccco1 | 9 | -11 | 58* | 102 | -1 | . | 71* | 61* | 49
COc1ccc(-n2nnnc2S(=O)(=O)CC(=O)N2CCCCC2)cc1 | -6 | . | 57* | 100 | -4 | 98* | 62* | 63* | 39
COc1cc2nc(-c3ccc(Br)o3)oc(=O)c2cc1OC | -1 | -11 | 21 | 116 | 3 | 5 | . | . | .
O=C(NCC1CCCO1)c1cn(Cc2ccccc2)nc1-c1ccc(Cl)cc1 (stereo unspecified) | 13 | . | 8 | 101 | . | . | . | . | .
C[C@H]1CCCCO[C@@H](CN(C)C(=O)NC2CCCCC2)[C@@H](C)CN([C@@H](C)CO)C(=O)c2cc(NC(=O)Cc3ccccc3)ccc2O1 | . | . | . | 101 | . | . | . | . | .
COc1ccc(CNC(=O)[C@H](C)NC(=O)C2CC(=O)N(c3ccc(OC)cc3)C2)cc1 (stereo partly specified) | 1 | 4 | 18 | 100 | 24 | -2 | . | . | .
CCOC(=O)C(CN1CCCC1)c1ccccc1 (stereo unspecified) | -10 | 19 | 7 | 103 | . | 0 | . | . | .
Nc1ccn([C@@H]2O[C@H](CNCc3cnc(N4CCOCC4)s3)[C@@H](O)[C@H]2O)c(=O)n1 | . | . | . | 112 | . | . | . | . | .
O=C(/C=C\c1ccccc1)Oc1cccc2cccnc12 | 21 | -13 | 53* | 119 | -20 | -42 | 42 | 41 | 37
Brc1ccc(-n2cnc(-c3ccccc3)c2)cc1 | 6 | -8 | 52* | 114 | 7 | 2 | 77* | 36 | 51*
O=C(Nc1ccc(F)c(Cl)c1)c1ccccc1 | -8 | . | 61* | 105 | . | . | 82* | 70* | 63*
SMILES | Arr AP2 block | PolyA inh | NALP3 yeast inh | Pemphigus Ab inh | NALP1 yeast inh | ALR inh | NALP3 confirm | Casp1-ASC yeast | NALP3 retest
CS(=O)(=O)c1ccc2nc(NC(=O)CCNC(=O)c3ccc(Cl)cc3)sc2c1 | 1 | . | 0 | 101 | . | . | . | . | .
O=C1CSC(=S)N1c1cccc(O)c1 | -11 | -16 | 92* | 98 | 96* | -3 | 93* | 99* | 96*
COc1ccc(CN2C(=O)C(CC(=O)NC3CCCCC3)CC(C(=O)N(C(C)C)C(C)C)=C2C)cc1 (stereo unspecified) | . | . | . | 93 | . | . | . | . | .
C=C1/C=C(\C)[C@](C)(O)C[C@H](O)CC(=O)[C@H](O)[C@@H](O)[C@H](C)C[C@H](C)OC(=O)/C(C)=C/CC/C=C/[C@@H]2O[C@H]2C[C@H](C)C1 | . | . | 83* | . | . | -1 | 89* | . | .
O=C(Nc1ccc(Nc2ccccc2)cc1)c1ccco1 | 3 | 5 | 75* | 104 | 12 | 92* | 70* | 79* | 75*
CC1CCCC12NC(=O)NC2=O (stereo unspecified) | 1 | . | . | . | . | . | . | . | .
COc1ccc(-c2cn3c4c(sc3n2)CCCC4)cc1 | 8 | -19 | 52* | 92 | 0 | 96* | 61* | 49 | 45
CSc1nsc(SCC(=O)NCc2ccc(C)cc2)n1 | -4 | -20 | 51* | 110 | -7 | -7 | 62* | 44 | 39
Cc1c(Cc2ccccc2)sc(NC(=O)c2ccco2)c1C(N)=O | 4 | -63 | 85* | 97 | 4 | -2 | 92* | 95* | 86*
O=[N+]([O-])c1cc2c(c(CSc3ncccn3)c1)OCOC2 | 38 | -6 | 21 | 103 | 13 | -1 | . | . | .
CC(C)Cn1c(N)c(C(=O)COC(=O)c2ccc(Cl)cc2)c(=O)n(C)c1=O | -11 | 5 | 14 | 125 | 6 | . | . | . | .
Cc1ccc(-c2csc(NC(=O)c3ccccc3F)c2C(=O)O)cc1 | 23 | 17 | 71* | 93 | 4 | 33 | 86* | 76* | 64*
C=C1CCN(Cc2ccccc2)S(=O)(=O)c2ccccc21 | 23 | 4 | 51* | 98 | -41 | 5 | 66* | 29 | 35
Cc1nc2ccc(S(=O)(=O)NC(C(=O)NCc3ccco3)C(C)C)cc2s1 (stereo unspecified) | 0 | -7 | 12 | 108 | 17 | 23 | . | . | .
Cc1ccc(-c2csc(NC(=O)c3ccc(F)cc3)c2C(=O)O)cc1 | -4 | -4 | 83* | 94 | 46 | 11 | 91* | 92* | 38
C[C@H]1CN([C@@H](C)CO)C(=O)c2cc(C3=CCCC3)cnc2O[C@@H]1CN(C)C(=O)c1ccncc1 | . | . | . | 100 | . | . | . | . | .
CCCCNC(=O)Oc1c(Br)cc2sc(=O)oc2c1Br | . | . | 72* | . | . | 54 | 62* | . | .
